Measurements reported in ChEMBL document CHEMBL1122923, “Structural features of imidazole derivatives that enhance styrene oxide hydrolase activity in rat hepatic microsomes” (J Med Chem, 1985).

What was measured:
[1] = Partition coefficient (logP); assay type: physicochemical; details: octanol/water
[2] = molecular target: T1, Epoxide hydrolase 1 (Rattus norvegicus) (UniProt P07687); experiment: Enhanced styrene oxide hydrolase activity pH 8.7; assay type: functional
T1 sequence (whole entry): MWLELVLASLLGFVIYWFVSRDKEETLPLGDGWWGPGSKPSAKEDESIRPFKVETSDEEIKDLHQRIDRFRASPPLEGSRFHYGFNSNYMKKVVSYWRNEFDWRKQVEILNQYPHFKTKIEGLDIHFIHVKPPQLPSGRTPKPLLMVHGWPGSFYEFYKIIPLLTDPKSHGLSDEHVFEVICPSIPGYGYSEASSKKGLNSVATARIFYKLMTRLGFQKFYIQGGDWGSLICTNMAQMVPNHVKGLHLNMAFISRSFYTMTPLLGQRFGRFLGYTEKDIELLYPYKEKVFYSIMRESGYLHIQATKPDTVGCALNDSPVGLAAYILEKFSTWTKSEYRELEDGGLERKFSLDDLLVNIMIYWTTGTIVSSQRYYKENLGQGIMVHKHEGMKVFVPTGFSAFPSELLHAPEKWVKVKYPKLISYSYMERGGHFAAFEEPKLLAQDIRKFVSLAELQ
Outline: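 Imidazoles were added from aqueous solution, with diluted HCl or solvent in reference tubes, and incubated 10 min at 37 °C. Hexane stopped the reaction; tubes were run in duplicate. E100 (the concentration giving a 100% rise) came from the linear concentration-effect plot; mean ± SD over n rats.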

Rattus norvegicus [3] = species on record: Rattus norvegicus; experiment: Maximum enhancement of styrene oxide hydrolase activity was reported at compound concentration of 1e-3 M
[4] = molecular target: T1, Epoxide hydrolase 1 (Rattus norvegicus); experiment: (§1) Enhancement of epoxide hydrolase activity
Outline: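 Microsomes from untreated rats, or rats given PB 80 mg/kg or 3MC 40 mg/kg ip daily for 3 days; 0.1-0.2 mg protein, 0.25 M Tris-Cl pH 8.7, 0.03% Tween-80. Value is the ratio of activity with to without derivative; mean ± SD, 3-4 rats.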

Rattus norvegicus [5] = species on record: Rattus norvegicus; experiment: Maximum enhancement of styrene oxide hydrolase activity was reported at compound concentration of 5e-4 M
Outline: (§2)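 Washed liver microsomes from untreated male Wistar rats (200 ± 20 g), stored at -20 °C. Tubes (0.145 mL) held 0.25 M Tris-Cl pH 8.7, 0.03% Tween-80, 0.1-0.2 mg microsomal protein and ¹⁴C-styrene oxide. Imidazoles were added from aqueous solution, in duplicate tubes at each concentration. Incubation was 10 min at 37 °C, stopped with hexanes. Maximum enhancement is the highest activity ratio (with/without additive) observed; mean ± SD over individual rats.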

Rattus norvegicus [6] = species on record: Rattus norvegicus; experiment: Enhancement of styrene hydrolase activity was determined in male wistar rat hepatic microsomes given to phenobarbital treated rats.; details: Liver
Outline: (§3)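 Rats were given phenobarbital 80 mg/kg ip daily for 3 days before washed hepatic microsomes were prepared. Ratio of activity with vs without derivative, from 3-4 rats or individual values.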

Rattus norvegicus [7] = species on record: Rattus norvegicus; experiment: Enhancement of styrene hydrolase activity was determined in male wistar rat hepatic microsomes given to 3-methylcholanthrene treated rats.; details: Liver
Outline: (§4)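 Male Wistar rats were pretreated ip with 3-methylcholanthrene 40 mg/kg daily for 3 days; washed liver microsomes were then prepared. Reported as activity ratio ± SD, n = 3-4 or individual.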

Rattus norvegicus [8] = species on record: Rattus norvegicus; experiment: Enhancement of styrene hydrolase activity was determined in male wistar rat hepatic microsomes given to untreated rats.; details: Liver
Outline: (§5)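 Hepatic microsomes (washed) from untreated male Wistar rats (200 ± 20 g). Incubation: 0.25 M Tris-Cl pH 8.7, 0.03% Tween-80, 0.1-0.2 mg protein, 37 °C, 10 min, stopped with hexanes, duplicate tubes. Enhancement is the activity ratio with/without derivative, mean ± SD of 3-4 rats.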

Rattus norvegicus [9] = species on record: Rattus norvegicus; experiment: Maximum enhancement of styrene oxide hydrolase activity was reported at compound concentration of 5e-3 M
Rattus norvegicus [10] = species on record: Rattus norvegicus; experiment: Maximum enhancement of styrene oxide hydrolase activity was reported at compound concentration of 1e-4M; outline: as §2
[11] = molecular target: T1, Epoxide hydrolase 1 (Rattus norvegicus); experiment: as §1; remark: listed apart in the source
Outline: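 Microsomes from untreated rats with a concentration series of N-1-substituted imidazoles added from aqueous solution. Styrene oxide hydrolysis in 0.25 M Tris-Cl pH 8.7, 0.03% Tween-80, 10 min, duplicate tubes, no-tissue blanks. E100 is the concentration giving 100% enhancement, read from the linear concentration-effect range using at least three concentrations on each side. Mean ± SD over individual rats.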

Rattus norvegicus [12] = species on record: Rattus norvegicus; experiment: Maximum enhancement of styrene oxide hydrolase activity was reported at compound concentration of 5e-2M
Rattus norvegicus [13] = species on record: Rattus norvegicus; experiment: Maximum enhancement of styrene oxide hydrolase activity was reported at compound concentration of 1e-1M
Rattus norvegicus [14] = species on record: Rattus norvegicus; experiment: Enhancement of styrene hydrolase activity was determined in male wistar rat hepatic microsomes given to untreated rats; details: Liver; outline: as §5
Rattus norvegicus [15] = species on record: Rattus norvegicus; experiment: Enhancement of styrene hydrolase activity was determined in male wistar rat hepatic microsomes given to 3-methylcholanthrene treated rats; details: Liver; outline: as §4
Rattus norvegicus [16] = species on record: Rattus norvegicus; experiment: Enhancement of styrene hydrolase activity was determined in male wistar rat hepatic microsomes given to phenobarbital treated rats; details: Liver; outline: as §3
Rattus norvegicus [17] = species on record: Rattus norvegicus; experiment: Maximum enhancement of styrene oxide hydrolase activity was reported at compound concentration of 1e-2M

Q: What does the source list for `O=[N+]([O-])c1ccc(-n2ccnc2)cc1`?
A: logP ([1]; read-out: logP): 1.19; E100 [2]: 3900 µM; Max enhancement (Rattus norvegicus [3]): 1.3; Log 1/E100 [4]: 2.4

Q: With `Clc1ccc(COC(Cn2ccnc2)c2ccc(Cl)cc2Cl)c(Cl)c1` (centres undefined) [MICONAZOLE] as the molecule, how does the logP ([1]; read-out: logP) read?
A: Its logP is 5.84.

Q: What about the E100 [2] of the same molecule?
A: Its E100 is 84 µM.

Q: And the Max enhancement (Rattus norvegicus [5])?
A: Its Max enhancement is 3.1.

Q: And the Log 1/E100 [4]?
A: The Log 1/E100 was 4.08.

Q: With `c1ccc(-c2ncc[nH]2)cc1` as the molecule, how does the Enhancement (Rattus norvegicus [6]) read?
A: The Enhancement was 1.99.

Q: And the Enhancement (Rattus norvegicus [7])?
A: Its Enhancement is 2.09.

Q: What about the Enhancement (Rattus norvegicus [8]) of the same molecule?
A: The Enhancement was 2.

Q: Which logP ([1]; read-out: logP) does the source give for `c1ccc(Cn2ccnc2)cc1` [BENZYLIMIDAZOLE] here?
A: Its logP is 2.01.

Q: What about the E100 [2] of the same molecule?
A: The E100 was 230 µM.

Q: What about the Log 1/E100 [4] of the same molecule?
A: The Log 1/E100 was 3.64.

Q: What about the Max enhancement (Rattus norvegicus [9]) of the same molecule?
A: The Max enhancement was 5.7.

Q: Which results are given for `Clc1ccccc1C(c1ccccc1)(c1ccccc1)n1ccnc1` [CLOTRIMAZOLE]?
A: logP [1]: 6.14; Max enhancement (Rattus norvegicus [10]): 5.4; E100 [2]: 6.2 µM; Log 1/E100 [11]: 5.21

Q: What does the source list for `Cn1ccnc1` [1-METHYLIMIDAZOLE]?
A: logP ([1]; read-out: logP): 0.28; E100 [2]: 12000 µM; Log 1/E100 [4]: 1.94; Max enhancement (Rattus norvegicus [12]): 3.9

Q: For `c1ccc(-c2c[nH]cn2)cc1`, which Enhancement (Rattus norvegicus [6]) is on record?
A: The Enhancement was 2.45.

Q: What about the Enhancement (Rattus norvegicus [7]) of the same molecule?
A: The Enhancement was 2.61.

Q: What about the Enhancement (Rattus norvegicus [8]) of the same molecule?
A: Its Enhancement is 2.3.

Q: For `c1c[nH]cn1` [IMIDAZOLE], which logP ([1]; read-out: logP) is on record?
A: The logP was -0.42.

Q: What about the E100 [2] of the same molecule?
A: Its E100 is 8800 µM.

Q: What about the Log 1/E100 [11] of the same molecule?
A: Its Log 1/E100 is 2.05.

Q: What about the Max enhancement (Rattus norvegicus [13]) of the same molecule?
A: Its Max enhancement is 5.1.

Q: Which results are given for `CCn1ccnc1`?
A: logP ([1]; read-out: logP): 0.81; E100 [2]: 2800 µM; Log 1/E100 [11]: 2.55; Max enhancement (Rattus norvegicus [12]): 4.6

Q: Which results are given for `CC(=O)N1CCN(c2ccc(OCC3COC(Cn4ccnc4)(c4ccc(Cl)cc4Cl)O3)cc2)CC1` (centres undefined)?
A: E100 [2]: 54 µM; Max enhancement (Rattus norvegicus [3]): 3.3

Q: What does the source list for `Oc1ccc(-n2ccnc2)cc1`?
A: logP ([1]; read-out: logP): 0.94; E100 [2]: 240 µM; Max enhancement (Rattus norvegicus [3]): 3.8; Log 1/E100 [4]: 3.62

Q: With `c1ccc(C2NCCN2)cc1` as the molecule, how does the Enhancement (Rattus norvegicus [14]) read?
A: Its Enhancement is 1.19.

Q: What about the Enhancement (Rattus norvegicus [15]) of the same molecule?
A: Its Enhancement is 1.15.

Q: And the Enhancement (Rattus norvegicus [16])?
A: Its Enhancement is 1.11.

Q: Which results are given for `Fc1ccc(-n2ccnc2)cc1`?
A: logP ([1]; read-out: logP): 1.67; E100 [2]: 550 µM; Log 1/E100 [4]: 3.26; Max enhancement (Rattus norvegicus [9]): 4.4

Q: Which logP ([1]; read-out: logP) does the source give for `c1ccc(-n2ccnc2)cc1` here?
A: The logP was 1.48.

Q: And the Enhancement (Rattus norvegicus [14])?
A: The Enhancement was 3.34.

Q: And the E100 [2]?
A: The E100 was 330 µM.

Q: What about the Log 1/E100 [4] of the same molecule?
A: Its Log 1/E100 is 3.48.

Q: And the Enhancement (Rattus norvegicus [15])?
A: The Enhancement was 3.75.

Q: And the Enhancement (Rattus norvegicus [16])?
A: The Enhancement was 3.15.

Q: And the Max enhancement (Rattus norvegicus [17])?
A: The Max enhancement was 4.7.
